Converted amounts (≈) assume the structure as drawn.
How the values were obtained:
Escherichia coli [1] = assay: Antibacterial activity against 5 x 10^5 CFU/ml Escherichia coli ATCC […] by Etest method in presence of […] NAB739; type: functional
Escherichia coli [2] = assay: Antibacterial activity against Escherichia coli ATCC 25992 in presence of NAB7061; type: functional
Escherichia coli [3] = assay: Antibacterial activity against Escherichia coli ATCC […] by Etest method in presence of NAB7061; type: functional
Pseudomonas aeruginosa [4] = assay: Antibacterial activity against Pseudomonas aeruginosa ATCC 27853by Etest method in presence of […] NAB739; type: functional
Pseudomonas aeruginosa [5] = assay: Antibacterial activity against Pseudomonas aeruginosa ATCC 27853by Etest method; type: functional
Summary of the method: (§1)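 MICs of the antibiotic taken from E-strips on Mueller-Hinton agar, run both with and without peptide. […] Inoculum was prepared per the strip manufacturer, matching CLSI M2-A9.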

Acinetobacter baumannii [6] = assay: Antibacterial activity against Acinetobacter baumannii F264 by Etest method in presence of 1 ug/ml NAB739; type: functional
Acinetobacter baumannii [7] = assay: Antibacterial activity against Acinetobacter baumannii F264 by Etest method in presence of 0.5 ug/ml NAB739; type: functional
Acinetobacter baumannii [8] = assay: Antibacterial activity against Acinetobacter baumannii ATCC 19606 by Etest method in presence of 1 ug/ml NAB739; type: functional
Acinetobacter baumannii [9] = assay: Antibacterial activity against Acinetobacter baumannii ATCC 19606 by Etest method; type: functional
Escherichia coli [10] = assay: Antibacterial activity against 5 x 10^5 CFU/ml Escherichia coli ATCC 25992 in presence of 16 ug/ml NAB7061 by Checkerboard method; type: functional
Escherichia coli [11] = assay: Antibacterial activity against 5 x 10^5 CFU/ml Escherichia coli ATCC 25992 in presence of 2 ug/ml NAB7061 by Checkerboard method; type: functional
Escherichia coli [12] = assay: Antibacterial activity against 5 x 10^5 CFU/ml Escherichia coli ATCC […] by Etest method by Etest in presence of 8 ug/ml NAB7061; type: functional
Escherichia coli [13] = assay: Antibacterial activity against 5 x 10^5 CFU/ml Escherichia coli ATCC […] by Etest method by Etest in presence of 4 ug/ml NAB7061; type: functional
Summary of the method: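 Antibiotic MICs were read from E-strips on Mueller-Hinton agar containing the peptide at 1 to 16 μg/ml in twofold steps, or at a single 4 μg/ml, and on agar without peptide. The inoculum was prepared per the strip maker's instructions and matched CLSI M2-A9. Values come from two independent determinations.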

Escherichia coli [14] = assay: Antibacterial activity against 5 x 10^5 CFU/ml Escherichia coli ATCC […] by Etest method by Etest in presence of 2 ug/ml NAB7061; type: functional
Escherichia coli [15] = assay: Antibacterial activity against 5 x 10^5 CFU/ml Escherichia coli ATCC […] by Etest method by Etest in presence of 1 ug/ml NAB7061; type: functional
Pseudomonas aeruginosa [16] = assay: Antibacterial activity against Pseudomonas aeruginosa ATCC 27853by Etest method in presence of 0.5 ug/ml NAB739; type: functional; summary of the method: as §1
Pseudomonas aeruginosa [17] = assay: Antibacterial activity against Pseudomonas aeruginosa ATCC 27853by Etest method in presence of 1 ug/ml NAB739; type: functional; summary of the method: as §1
Escherichia coli [18] = assay: Antibacterial activity against Escherichia coli ATCC […] by Etest method in presence of 1 ug/ml NAB7061; type: functional
Escherichia coli [19] = assay: Antibacterial activity against Escherichia coli ATCC […] by Etest method in presence of 2 ug/ml NAB7062; type: functional
Escherichia coli [20] = assay: Antibacterial activity against Escherichia coli ATCC […] by Etest method in presence of 4 ug/ml NAB7064; type: functional
Escherichia coli [21] = assay: Antibacterial activity against Escherichia coli IH3080 by Etest method; type: functional
Summary of the method: (§2)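 E-strip MIC on Mueller-Hinton agar without added peptide; inoculum per manufacturer, matching CLSI M2-A9.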

Escherichia coli [22] = assay: Antibacterial activity against Escherichia coli IH3080 by Etest method in presence of 1 ug/ml NAB7061; type: functional
Escherichia coli [23] = assay: Antibacterial activity against Escherichia coli IH3080 by Etest method in presence of 4 ug/ml NAB7064; type: functional
Escherichia coli [24] = assay: Antibacterial activity against Escherichia coli IH3080 by Etest method in presence of NAB7061; type: functional
Klebsiella pneumoniae [25] = assay: Antibacterial activity against Klebsiella pneumoniae ATCC 13883 by Etest method; type: functional; summary of the method: as §1
Klebsiella pneumoniae [26] = assay: Antibacterial activity against Klebsiella pneumoniae ATCC 13883 by Etest method in presence of 2 ug/ml NAB7061; type: functional; summary of the method: as §1
Klebsiella pneumoniae [27] = assay: Antibacterial activity against Klebsiella pneumoniae ATCC 13883 by Etest method in presence of NAB7061; type: functional; summary of the method: as §1
Enterobacter cloacae [28] = assay: Antibacterial activity against Enterobacter cloacae ATCC 23355 by Etest method; type: functional; summary of the method: as §2
Enterobacter cloacae [29] = assay: Antibacterial activity against Enterobacter cloacae ATCC 23355 […] by Etest method in presence of 4 ug/ml NAB7064; type: functional
Enterobacter cloacae [30] = assay: Antibacterial activity against Enterobacter cloacae ATCC 23355 […] by Etest method in presence of NAB7061; type: functional
Escherichia coli [31] = assay: Antibacterial activity against Escherichia coli NCTC13353 by Etest method in presence of 4 ug/ml NAB7062; type: functional
Klebsiella pneumoniae [32] = assay: Antibacterial activity against Klebsiella pneumoniae CCUG45421 by Etest method in presence of 4 ug/ml NAB7063; type: functional
Klebsiella pneumoniae [33] = assay: Antibacterial activity against Klebsiella pneumoniae by Etest method in presence of 4 ug/ml NAB7064; type: functional
Klebsiella oxytoca = assay: Antibacterial activity against Klebsiella oxytoca CCUG51683 by Etest method in presence of 4 ug/ml NAB7066; type: functional
Acinetobacter baumannii [34] = assay: Antibacterial activity against Acinetobacter baumannii ATCC 19606 by Etest method in presence of 4 ug/ml NAB7070; type: functional
Acinetobacter baumannii [35] = assay: Antibacterial activity against Acinetobacter baumannii by Etest method in presence of 4 ug/ml NAB7071; type: functional
Serratia marcescens = assay: Antibacterial activity against Serratia marcescens ATCC 8100 by Etest method in presence of 4 ug/ml NAB7072; type: functional
Proteus mirabilis = assay: Antibacterial activity against Proteus mirabilis ATCC 29906 by Etest method in presence of 4 ug/ml NAB7073; type: functional
Proteus vulgaris = assay: Antibacterial activity against Proteus vulgaris ATCC 13315 by Etest method in presence of 4 ug/ml NAB7074; type: functional
Pseudomonas aeruginosa [36] = assay: Antibacterial activity against Pseudomonas aeruginosa ATCC 27853 by Etest method in presence of 4 ug/ml NAB7075; type: functional
Escherichia coli [37] = assay: microbe, parasite or virus in culture; settings: ATCC 25992
Escherichia coli [38] = assay: microbe, parasite or virus in culture; settings: ATCC 25992; remark: listed apart in the source
Escherichia coli [39] = assay: microbe, parasite or virus in culture; settings: ATCC 25992; remark: listed apart in the source
Escherichia coli [40] = assay: microbe, parasite or virus in culture; settings: ATCC 25992; remark: listed apart in the source

CO[C@H]1/C=C/O[C@@]2(C)Oc3c(C)c(O)c4c(O)c(c(/C=N/N5CCN(C)CC5)c(O)c4c3C2=O)NC(=O)/C(C)=C\C=C\[C@H](C)[C@H](O)[C@@H](C)[C@@H](O)[C@@H](C)[C@H](OC(C)=O)[C@@H]1C [RIFAMPIN]
MIC (Escherichia coli [1]): 12 µg/mL | fractional inhibitory concentration index (FICI) (Escherichia coli [2]): <=0.128 | fractional inhibitory concentration index (FICI) (Escherichia coli [3]): 0.071 | MIC (Pseudomonas aeruginosa [4]): 32 µg/mL | MIC (Pseudomonas aeruginosa [5]): 32 µg/mL (≈ 38.9 µM) | MIC (Acinetobacter baumannii [6]): 0.016 µg/mL | MIC (Acinetobacter baumannii [7]): 0.094 µg/mL | MIC (Acinetobacter baumannii [8]): 0.006 µg/mL | MIC (Acinetobacter baumannii [9]): 4 µg/mL (≈ 4.86 µM) | MIC (Escherichia coli [10]): 0.031 µg/mL | MIC (Escherichia coli [11]): 0.5 µg/mL | MIC (Escherichia coli [12]): 0.006 µg/mL | MIC (Escherichia coli [13]): 0.016 µg/mL | MIC (Escherichia coli [14]): 0.064 µg/mL | MIC (Escherichia coli [15]): 0.19 µg/mL | MIC (Pseudomonas aeruginosa [16]): 32 µg/mL | MIC (Pseudomonas aeruginosa [17]): 16 µg/mL | MIC (Escherichia coli [18]): 0.19 µg/mL | MIC (Escherichia coli [19]): 0.064 µg/mL | MIC (Escherichia coli [20]): 0.016 µg/mL | MIC (Escherichia coli [21]): 8 µg/mL (≈ 9.72 µM) | MIC (Escherichia coli [22]): 0.25 µg/mL | MIC (Escherichia coli [23]): 0.023 µg/mL | MIC (Escherichia coli [24]): ≤ 0.055 µg/mL | MIC (Klebsiella pneumoniae [25]): > 16 µg/mL | MIC (Klebsiella pneumoniae [26]): 0.25 µg/mL | MIC (Klebsiella pneumoniae [27]): ≤ 0.073 µg/mL | MIC (Enterobacter cloacae [28]): 12 µg/mL (≈ 14.6 µM) | MIC (Enterobacter cloacae [29]): 0.008 µg/mL | MIC (Enterobacter cloacae [30]): 0.26 µg/mL | MIC (Escherichia coli [31]): 0.064 µg/mL | MIC (Klebsiella pneumoniae [32]): 2 µg/mL | MIC (Klebsiella pneumoniae [33]): 0.19 µg/mL | MIC (Klebsiella oxytoca): 0.012 µg/mL | MIC (Acinetobacter baumannii [34]): 0.094 µg/mL | MIC (Acinetobacter baumannii [35]): 0.032 µg/mL | MIC (Serratia marcescens): 16 µg/mL | MIC (Proteus mirabilis): 1 µg/mL | MIC (Proteus vulgaris): 1 µg/mL | MIC (Pseudomonas aeruginosa [36]): 12 µg/mL | MIC (Escherichia coli [37]): 8 µg/mL (≈ 9.72 µM) | MIC (Escherichia coli [38]): 8 µg/mL (≈ 9.72 µM) | MIC (Escherichia coli [39]): 8 µg/mL (≈ 9.72 µM) | MIC (Escherichia coli [40]): 8 µg/mL (≈ 9.72 µM)

Source: ChEMBL document CHEMBL1671867, “Novel polymyxin derivatives carrying only three positive charges are effective antibacterial agents” (Antimicrob Agents Chemother, 2008)
